{"source": "paper PMC7336334", "about": "(ACS chemical biology, 2020)", "key": {"PRMTs": {"tested_on": "PRMTs", "test": "PRMT inhibition", "format": "biochemical", "details": "Supporting Information Graph SI-1"}, "KHMTs": {"tested_on": "KHMTs", "test": "KHMT inhibition", "format": "biochemical", "details": "Supporting Information Graph SI-1"}, "DNMT": {"tested_on": "DNMT", "test": "DNMT inhibition", "format": "biochemical", "details": "Supporting Information Graph SI-1"}, "recombinant HSP90α": {"tested_on": "recombinant HSP90α", "format": "binding", "details": "at 50 μM"}, "MCF-7 cells": {"tested_on": "MCF-7 cells", "test": "In situ probe labeling with in-gel TAMRA fluorescence, MCF-7", "format": "cell-based, human", "details": "100 μM competitor, 10 μM probe 4, UV irradiation", "method_in_brief": "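MCF-7 cells (RPMI 1640, 10% FCS) at 80–90% confluence were washed and put in serum-free medium. They got 10 μM probe for 1 h at 37 °C, with 100 μM competitor, then 1 h of 365 nm UV. Lysis in RIPA plus protease inhibitors. SDS-PAGE, fluorescence scan, SYPRO Ruby loading control.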"}, "recombinant GRP94": {"tested_on": "recombinant GRP94", "format": "binding", "details": "at 50 μM"}, "[1]": {"tested_on": "K-562, KG-1, MOLM-13, and WM-266–4 cells", "test": "In situ probe labeling with in-gel TAMRA fluorescence, other cancer cell lines", "format": "cell-based, human", "details": "K-562, KG-1, MOLM-13, WM-266–4 cells, 1 h treatment with 10 μM probe, triplicate", "method_in_brief": "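Cell media: K-562 in RPMI 1640 with 10% FCS, KG-1 and MOLM-13 with 20% FCS, WM-266–4 in EMEM with 10% FCS. Cells were treated in serum-free medium, in triplicate, with 10 μM probe, control probe or 1% DMSO for 1 h at 37 °C. UV at 365 nm for 1 h, then RIPA lysis. Click with TAMRA-biotin-azide/CuSO4/TCEP/TBTA, SDS-PAGE, in-gel fluorescence, SYPRO Ruby loading control.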"}}}
{"molecule": "COCn1cc(C(=O)NCC[C@H]2O[C@@H](n3cnc4c(N)ncnc43)[C@H](O)[C@@H]2O)c(N)nc1=O", "note": "[Compound 1, 1-(Methoxymethyl)-N-((5′-deoxyadenosin-5′-yl)methyl)cytosine-5-carboxamide]", "values": [{"measurement": "activity against PRMTs", "setting": "PRMTs", "value": "inactive"}, {"measurement": "activity against KHMTs", "setting": "KHMTs", "value": "inactive"}, {"measurement": "activity against DNMT", "setting": "DNMT", "value": "inactive"}, {"measurement": "binding to HSP90α", "setting": "recombinant HSP90α", "value": "no significant binding"}, {"measurement": "labeling of probe 4 after competition", "setting": "MCF-7 cells", "value": "completely abolished"}, {"measurement": "binding to GRP94", "setting": "recombinant GRP94", "value": "minor binding"}]}
{"molecule": "C#CCCCC(=O)Nc1ccc(C(=O)c2ccc(NC(=O)CCCCNC(=O)OC(C)(C)C)cc2)cc1", "note": "[Compound 5, N-(4-(4-(5-(Boc-amino)pentanamido)benzoyl)phenyl)hex-5-ynamide]", "values": [{"measurement": "labeling of band at 100 kDa / fluorescent labeling", "setting": "[1]", "value": "absence of fluorescent labeling"}]}
{"molecule": "Nc1nc(=O)n(COCc2ccccc2)cc1C(=O)NCC[C@H]1O[C@@H](n2cnc3c(N)ncnc32)[C@H](O)[C@@H]1O", "note": "[Compound 2]", "values": [{"measurement": "activity against PRMTs", "setting": "PRMTs", "value": "inactive"}, {"measurement": "activity against KHMTs", "setting": "KHMTs", "value": "inactive"}, {"measurement": "activity against DNMT", "setting": "DNMT", "value": "inactive"}, {"measurement": "binding to HSP90α", "setting": "recombinant HSP90α", "value": "no significant binding"}, {"measurement": "labeling of probe 4 after competition", "setting": "MCF-7 cells", "value": "completely abolished"}, {"measurement": "binding to GRP94", "setting": "recombinant GRP94", "value": "minor binding"}]}
